Here are results for 23 sequences from the EternaBench riboswitch data.

Data set [1] has as its system MS2 coat protein. Description: apparent Kd, MS2 coat protein; higher = weaker binding; RNA-MaP array; tryptophan 2.4 mM where present. The settings on record: designed as: OFF switch for tryptophan. Put shortly:
(§1)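 Stalled E. coli RNA polymerase produced the designs on Illumina sequencing-chip clusters. SNAP-549-labelled MS2 coat protein was added from 0.7 or 1.5 nM, doubling to 3 µM, without and then with constant ligand, in 100 mM Tris-HCl pH 7.5, 80 mM KCl, 4 mM MgCl2, BSA, DTT, yeast tRNA and Tween-20. The apparent Kd is the median of filtered per-cluster fits of green signal normalised to red-channel RNA signal and control-cluster median Fmax.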

The test system of data set [2] is MS2 coat protein. Description: apparent Kd, MS2 coat protein; higher = weaker binding; RNA-MaP array; theophylline 2 mM where present. The method in brief: as §1
Where [3] appears, read: designed as: ON switch for theophylline, no ligand.
[4] abbreviates: ligand present: theophylline, designed as: ON switch for theophylline.
[5] abbreviates: designed as: OFF switch for theophylline, no ligand.
Setting [6] is: ligand present: theophylline, designed as: OFF switch for theophylline.

Turning to “UCGGUUUUCUACAUGAGGAUCACCCAUGUCCGAGGACCGGUACGGCCGCCACUCGCAAUCAAACAGACGUGGGCCAAAUUUGCGU”, the figures for the “apparent Kd” value in the data set with MS2 coat protein [1] (no ligand) and in the data set with MS2 coat protein [1] (ligand present: tryptophan) were 0.01 µM and 0.0143 µM, respectively.
For the sequence “UAAAACAUGAGGAUCACCCAUGUAAUUGAUACCAGAGUGAUGAUCCUCCCUUGGCAGCAAAACGCUGAUUGAUUACAAUCAGCGA”, the “apparent Kd” value in the data set on MS2 coat protein [2] (setting [3]) was 0.0543 µM; in the data set with MS2 coat protein [2] (setting [4]), 0.207 µM.
Turning to “GAUGAACUAUUCGAUACCAGACCACAUGAGGAUCACCCAUGUGUGUUUCGUCCUUAGCCGGUCCCUUGGCAGCGAAUAGUUUAUC”, the figures for the “apparent Kd” value with MS2 coat protein [2] (setting [5]) and in the data set with MS2 coat protein [2] (setting [6]) were 0.0202 µM and 0.0303 µM, respectively.
In the same order, the values of “AGCGACAUGCGUGAUACCAGCUACAUGAGGAUCACCCAUGUACGUCAGAAAUGACUGUGUAGCCCUUGGCAGCAUAAUGCAUGUC” are 0.0409 µM and 0.0705 µM.
The matching figures for “ACGAUACGACAUGAGGAUCACCCAUGUGAUACCAGCGUGGAAACACGCCCUUGGCAGCACAAAUACUCCAAUAACGUAUCGAAAA”: 0.26 µM and 0.24 µM.
In the same order, the values of “AAACAUUGCUCAGAUACCAGACAUGAGGAUCACCCAUGUACCAAGGUACCCGAAAGGAAUGUCCCUUGGCAGCUGAGCAAUGAAA” are 0.0101 µM and 0.0274 µM.
Regarding “CCAUACGUAACUGAUACCAGUGUACUGACAUGAGGAUCACCCAUGUUGGGUUUUGUUGUACACCCUUGGCAGCAGAAUCGUAUGG”, the “apparent Kd” value stood at 0.0689 µM with MS2 coat protein [2] (setting [5]) and 0.101 µM in the data set on MS2 coat protein [2] (setting [6]).
Consider “GAUCCUCGUACGGAUACCAGCGACUAACAUGAGGAUCACCCAUGUGAUAAAGAAAAUAUUUGCCCUUGGCAGCCGAAUAGAUAGU”, for which the “apparent Kd” value in the data set on MS2 coat protein [2] (setting [3]) is 0.0727 µM; in the data set on MS2 coat protein [2] (setting [4]), 0.0349 µM.
The matching figures for “GGCUGUUGCUCUUUGAAGCGGCAGCGUGAUACCAGAUGUAAGAGCGUCCCUUGGCAGCACGUUUACAUGAGGAUCACCCAUGUCA”: 0.211 µM and 0.0728 µM.
For the sequence “ACAUGAGGAUCACCCAUGUAAUGGCACGAUACCAGCUGAUCCCGUGGCCCUUGGCAGCGUCCGGUGUGGUCCGCCGGGUUGGAGC”, the figures for the “apparent Kd” value with MS2 coat protein [2] (setting [3]) and with MS2 coat protein [2] (setting [4]) were 0.021 µM and 0.0393 µM, respectively.
For “CGGUUUGUGAUGGAUACCAGCAGAGAAAAUGUUUAUCCUAACAUGAGGAUCACCCAUGUAUGCCCUUGGCAGCUGUUGUGGGCUG”, the “apparent Kd” value in the data set with MS2 coat protein [2] (setting [5]) stood at 0.0648 µM; in the data set on MS2 coat protein [2] (setting [6]) it was 0.0621 µM.
In the same order, the values of “GAUGAACUAUAUGAUACCAGACAACAUGAGGAUCACCCAUGUGAUAGUCGUCCUCUGCCUGUCCCUUGGCAGCGUAUAGUUUAUC” are 0.0406 µM and 0.102 µM.
The matching figures for “UCCUCCUCCGCAAGGAGGAGGAGUUGCGAUACCAGCACGGUAACGUGCCCUUGGCAGCGCACAUGAGGAUCACCCAUGUCAUGUU”: 0.0176 µM and 0.0223 µM.
Take “AUACCUAAUGUUACAUUUUCCUUUUCAGAUACCAGACUUUACGUUGUCCCUUGGCAGCUGUAUCACAUGAGGAUCACCCAUGUUG”: the results for the “apparent Kd” value with MS2 coat protein [2] (setting [3]) and in the data set on MS2 coat protein [2] (setting [4]) were 0.0166 µM and 0.0169 µM, respectively.
For the sequence “ACGUCACGUUUACUCGUGGUUUCGUUCGAUACCAGUAGCGAGAGUUACCCUUGGCAGCGACAUGAGGAUCACCCAUGUACGAAGA”, the “apparent Kd” value in the data set on MS2 coat protein [2] (setting [5]) came out at 0.0131 µM; in the data set on MS2 coat protein [2] (setting [6]), 0.0272 µM.
The matching figures for “AAAUAAAUAACUGAUACCAGUGGACUGACAUGAGGAUCACCCAUGUUGGGUUUUGUUGUCCACCCUUGGCAGCGGGCAUAUAAAA”: 0.0248 µM and 0.0669 µM.
In the same order, the values of “ACAUGAGGAUCACCCAUGUUCCUCGCCGAUACCAGUGAAGAAGAACGCCCUUGGCAGCGGAAAGAGUAUUUUGGAGAUGAGGUAC” are 0.0801 µM and 0.129 µM.
For the sequence “UCGUGUAAAACGGAUACCAGUGAGAAGGAUACAUGAGGAUCACCCAUGUGAGUUGAUCCACACCCUUGGCAGCUGUAUAUAUCUA”, the “apparent Kd” value in the data set with MS2 coat protein [2] (setting [3]) turned out to be 0.118 µM; in the data set on MS2 coat protein [2] (setting [4]) it was 0.706 µM.
Consider “AUGUUUGUGUGAGAUACCAGUGAGGCCACAUGAGGAUCACCCAUGUCCCUCACUCCGGCCCACCCUUGGCAGCUCUUAUAGAAAA”, for which the “apparent Kd” value with MS2 coat protein [2] (setting [5]) was determined as 0.01 µM; in the data set with MS2 coat protein [2] (setting [6]) it was 0.0596 µM.
In the same order, the values of “ACGUCCGGGUUAAUCGUGGGCAUGGUCGAUACCAGUAUUUUAAUCUACCCUUGGCAGCGACAUGAGGAUCACCCAUGUGCGAUGA” are 0.017 µM and 0.0355 µM.
Consider “CCUGCGUUUCUUUUCUUUCGCAGGAAUGAUACCAGUAGGGAAACCUACCCUUGGCAGCAUGGGACAUGAGGAUCACCCAUGUAAU”, for which the “apparent Kd” value in the data set with MS2 coat protein [2] (setting [3]) was determined as 0.439 µM; in the data set on MS2 coat protein [2] (setting [4]), 0.0893 µM.
As to “AGCGACAUGCGUGAUACCAGCUACAUGAGGAUCACCCAUGUGAGUAGGAAACUACUGUGUAGCCCUUGGCAGCACAGUGCAUGUC”, the entries for the “apparent Kd” value in the data set with MS2 coat protein [2] (setting [5]) and in the data set with MS2 coat protein [2] (setting [6]) were 0.0105 µM and 0.0637 µM, respectively.
With “AAUAACAUGAGGAUCACCCAUGUAAAAGAUACCAGAGUGAUGAUCCUCCCUUGGCAGCUUAAACGCUAUUGAUUACAAUAGCGAA”, the “apparent Kd” value in the data set with MS2 coat protein [2] (setting [3]) was 0.0415 µM; in the data set with MS2 coat protein [2] (setting [4]), 0.144 µM.
